Experiments:
[1] = molecular target: Delta-type opioid receptor (Homo sapiens, UniProt P41143); assay: Displacement of [3H]-DPDPE from human delta opioid receptor expressed in HN9.10 cells after 3 hrs by scintillation counting; type: cell-based
Method in brief: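 Membranes from transfected HN9.10 cells expressing MOR or DOR, in 50 mM Tris pH 7.4 with bacitracin, bestatin, captopril, PMSF, BSA. 50 μg membrane with 10 concentrations of test compound and 1.0 nM [3H]DAMGO (MOR) or [3H]DPDPE (DOR); nonspecific with 10 μM naloxone. 25 °C, 3 h, duplicate; GF/B filtration, scintillation counting; Ki by Cheng–Prusoff.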

[2] = molecular target: Kappa-type opioid receptor (Homo sapiens, UniProt P41145); assay: Displacement of [3H]-U69593 from human kappa opioid receptor expressed in CHO cells after 60 mins by scintillation counting; type: cell-based
Method in brief: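 Recombinant CHO cell membranes incubated 60 min at room temperature with 3 nM [3H]U69593 and varying ligand concentrations; nonspecific binding with 10 μM naloxone. Rapid filtration, liquid scintillation counting. Ki by Cheng–Prusoff; four independent experiments, each in duplicate.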

[3] = molecular target: Mu-type opioid receptor (Cavia porcellus) (UniProt P97266); assay: Agonist activity at mu opioid receptor in Hartley guinea pig ileum assessed as inhibition of electrically-stimulated muscle contraction at 1 uM after 3 mins; type: functional, tissue-based
Method in brief: (§1)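 Transmurally stimulated tissue (0.1 Hz; 2.0 ms pulses MVD, 0.4 ms GPI; supramaximal voltage) from male ICR mice (25−30 g) or male Hartley guinea pigs (150−400 g; ileum longitudinal muscle-myenteric plexus), in 37 °C oxygenated Krebs bicarbonate (Mg-free for MVD), tension 0.5 g MVD / 1 g GPI. Agonist in contact 3 min, then washout; percent inhibition of contraction at single concentration.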

[4] = molecular target: Delta-type opioid receptor (Mus musculus) (UniProt P32300); assay: Agonist activity at delta opioid receptor in ICR mouse vas deferens assessed as inhibition of electrically-stimulated muscle contraction at 1 uM after 3 mins; type: functional, tissue-based; method in brief: as §1
Delta-type opioid receptor (Mus musculus), sequence (P32300 whole entry): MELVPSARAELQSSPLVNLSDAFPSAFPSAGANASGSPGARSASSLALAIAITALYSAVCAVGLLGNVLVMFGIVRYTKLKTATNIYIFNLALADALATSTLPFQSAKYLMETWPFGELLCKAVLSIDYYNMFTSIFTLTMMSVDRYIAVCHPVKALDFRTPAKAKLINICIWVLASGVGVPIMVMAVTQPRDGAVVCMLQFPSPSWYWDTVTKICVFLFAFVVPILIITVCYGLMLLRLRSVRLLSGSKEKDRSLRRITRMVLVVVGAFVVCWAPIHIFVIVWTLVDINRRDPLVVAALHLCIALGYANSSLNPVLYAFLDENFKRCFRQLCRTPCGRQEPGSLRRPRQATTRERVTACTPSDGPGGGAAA

Kappa-type opioid receptor, sequence (P41145 whole entry): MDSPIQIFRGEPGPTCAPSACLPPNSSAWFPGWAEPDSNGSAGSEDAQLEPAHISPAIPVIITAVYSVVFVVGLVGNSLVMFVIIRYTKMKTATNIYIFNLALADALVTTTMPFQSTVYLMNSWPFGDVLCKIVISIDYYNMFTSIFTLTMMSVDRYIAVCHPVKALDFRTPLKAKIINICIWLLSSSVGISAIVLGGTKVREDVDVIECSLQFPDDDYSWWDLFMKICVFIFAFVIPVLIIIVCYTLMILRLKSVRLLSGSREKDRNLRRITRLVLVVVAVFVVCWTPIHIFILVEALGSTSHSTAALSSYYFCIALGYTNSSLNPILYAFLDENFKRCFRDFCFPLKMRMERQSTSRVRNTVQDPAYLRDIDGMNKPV
Mu-type opioid receptor (Cavia porcellus), sequence (P97266 whole entry): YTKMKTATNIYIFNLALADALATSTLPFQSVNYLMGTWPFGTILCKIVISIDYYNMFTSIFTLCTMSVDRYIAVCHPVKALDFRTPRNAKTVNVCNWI
Delta-type opioid receptor, sequence (P41143 whole entry): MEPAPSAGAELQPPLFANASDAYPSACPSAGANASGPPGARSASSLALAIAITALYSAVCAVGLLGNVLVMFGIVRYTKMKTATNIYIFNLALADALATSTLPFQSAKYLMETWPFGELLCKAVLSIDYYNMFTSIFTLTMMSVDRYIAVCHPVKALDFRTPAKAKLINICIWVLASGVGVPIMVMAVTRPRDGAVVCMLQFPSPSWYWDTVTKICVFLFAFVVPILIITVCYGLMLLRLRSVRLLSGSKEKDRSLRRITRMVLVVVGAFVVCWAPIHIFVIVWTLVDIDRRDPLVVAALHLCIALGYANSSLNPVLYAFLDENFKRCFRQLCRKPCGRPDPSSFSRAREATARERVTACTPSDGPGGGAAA

Row | SMILES | Ki [1] | Ki [2] | inhibition [3] [%] | inhibition [4] [%]
1 | N[C@@H](Cc1ccc(O)cc1)C(=O)N1C[C@@H]2C[C@H]1C(=O)N[C@@H](Cc1ccccc1)C(=O)N[C@@H](Cc1ccccc1)C(=O)N2 | Not Active | Not Active | 1.4 | 0
2 | Br.NC(=O)[C@H](Cc1ccccc1)NC(=O)[C@H](Cc1ccccc1)NC(=O)[C@@H]1C[C@H](N)CN1C(=O)[C@@H](N)Cc1ccc(O)cc1 | Not Active | Not Active |  | 20
3 | Br.N[C@H]1C[C@@H](C(=O)N[C@@H](Cc2ccccc2)C(=O)N[C@@H](Cc2ccccc2)C(=O)O)N(C(=O)[C@@H](N)Cc2ccc(O)cc2)C1 |  | Not Active | 0 | 3.6
